The text below walks through data of ChEMBL document CHEMBL1136468, “B-ring unsaturated estrogens: biological evaluation of 17alpha-Dihydroequilein and novel B-Nor-6-thiaequilenins as tissue selective estrogens” (Bioorg Med Chem Lett, 2003).

pKi: −log10 of the molar value. Bounds are passed on as bounds.

Experiment [1] relates to Rattus norvegicus. Kind of experiment: (§1) Percent decrease in serum cholesterol in ovariectomized (OVX) rats at 0.10 mg/kg dose. It counts as functional. As to conditions: dose 0.1 mg/kg. In outline:
(§2)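 Six-month-old ovariectomized rats were dosed orally for 5 weeks, and total serum cholesterol was measured against OVX controls. Groups were compared by one-way ANOVA with p < 0.05.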

For experiment [2], the system named is Rattus norvegicus. The experiment is described as §1. Details: scale not given: the % may be the effect or the level left. As to conditions: dose 0.1 mg/kg.
The target in experiment [3] is T1, Estrogen receptor (Homo sapiens, UniProt P03372).
T1 sequence (P03372 whole entry): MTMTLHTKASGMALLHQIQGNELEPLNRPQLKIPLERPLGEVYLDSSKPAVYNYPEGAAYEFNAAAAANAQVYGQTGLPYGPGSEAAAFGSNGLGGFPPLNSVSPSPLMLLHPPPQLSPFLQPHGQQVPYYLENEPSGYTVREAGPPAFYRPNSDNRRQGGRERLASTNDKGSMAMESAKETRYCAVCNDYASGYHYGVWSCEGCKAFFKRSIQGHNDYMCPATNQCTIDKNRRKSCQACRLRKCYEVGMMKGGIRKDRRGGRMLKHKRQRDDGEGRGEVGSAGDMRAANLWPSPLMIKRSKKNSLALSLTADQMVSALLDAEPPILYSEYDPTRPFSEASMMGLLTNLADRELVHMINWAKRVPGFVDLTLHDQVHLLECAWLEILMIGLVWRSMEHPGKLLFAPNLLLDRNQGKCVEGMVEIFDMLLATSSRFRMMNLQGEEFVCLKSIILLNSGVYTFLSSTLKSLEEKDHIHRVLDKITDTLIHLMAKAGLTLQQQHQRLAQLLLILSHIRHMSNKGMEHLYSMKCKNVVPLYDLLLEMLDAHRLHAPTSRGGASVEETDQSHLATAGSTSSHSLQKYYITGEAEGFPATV
In words: Binding affinity against human estrogen receptor alpha.

Experiment [4] has as its target Estrogen receptor beta (Homo sapiens, UniProt Q92731). Kind of experiment: Binding affinity against human estrogen receptor beta. In outline:
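Competitive binding to human ERβ, reported as Ki (nM). Compounds generally run in duplicate; minimum significant ratio for the binding assay is 2-fold.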

Experiment [5] deals with Rattus norvegicus. Kind of experiment: Bone density at proximal metaphysis of excised femur in ovariectomized (OVX) rats at 0.01 mg/kg dose. In kind it is functional. In outline: (§3)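 Six-month-old ovariectomized rats were dosed orally for 5 weeks. Bone density was measured at the proximal metaphysis of the excised femur. Percent protection was calculated for each animal as (BMD test − BMD OVX)/(BMD sham − BMD OVX) × 100. Statistics used one-way ANOVA with p < 0.05.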

The subject of experiment [6] is Rattus norvegicus. In words: Bone density at proximal metaphysis of excised femur in ovariectomized (OVX) rats at 10.00 mg/kg dose. It counts as functional. In outline: as §3
Experiment [7] concerns Rattus norvegicus. Kind of experiment: (§4) Percent decrease in serum cholesterol in ovariectomized (OVX) rats at 10 mg/kg dose. It counts as functional. Details: scale not given: the % may be the effect or the level left. In outline: as §2
The subject of experiment [8] is Rattus norvegicus. The description is as §4. It counts as functional. In outline: as §2
The species entered for experiment [9] is Rattus norvegicus. Kind of experiment: Effective dose in rat. It counts as functional.
Experiment [10] relates to Rattus norvegicus. Kind of experiment: Bone density at proximal metaphysis of excised femur in ovariectomized (OVX) rats at 0.1 mg/kg dose. It counts as functional. In outline:
as §3

Experiment [11] deals with Rattus norvegicus. Kind of experiment: Bone density at proximal metaphysis of excised femur in ovariectomized (OVX) rats at 1.00 mg/kg dose. In kind it is functional. In outline: as §3

Sequence of Estrogen receptor beta (Q92731 whole entry): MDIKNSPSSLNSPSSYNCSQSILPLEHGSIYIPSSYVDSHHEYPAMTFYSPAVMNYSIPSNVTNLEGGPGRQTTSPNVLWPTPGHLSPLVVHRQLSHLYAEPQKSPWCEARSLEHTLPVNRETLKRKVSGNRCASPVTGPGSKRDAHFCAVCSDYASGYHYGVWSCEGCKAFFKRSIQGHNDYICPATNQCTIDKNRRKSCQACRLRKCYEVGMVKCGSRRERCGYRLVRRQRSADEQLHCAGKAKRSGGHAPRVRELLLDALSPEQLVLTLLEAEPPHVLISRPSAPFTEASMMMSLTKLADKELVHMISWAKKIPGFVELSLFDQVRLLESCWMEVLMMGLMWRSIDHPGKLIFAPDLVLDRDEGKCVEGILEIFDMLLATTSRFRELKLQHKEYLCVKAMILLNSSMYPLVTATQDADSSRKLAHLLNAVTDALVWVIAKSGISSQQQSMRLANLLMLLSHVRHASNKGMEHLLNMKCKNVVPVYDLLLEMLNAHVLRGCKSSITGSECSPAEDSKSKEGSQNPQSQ

Turning to `C#C[C@]1(O)CC[C@H]2[C@@H]3CCc4cc(O)ccc4[C@H]3CC[C@@]21C` [ETHINYL ESTRADIOL], the Decrease in experiment [1] is given as 83.3%. The molecule further gave an Activity in experiment [2] of 83.3%.
With `C[C@@]12CCc3c(sc4cc(O)ccc34)[C@@H]1CC[C@H]2O`, the results for the negative logarithm of the Ki (pKi) in experiment [3] and in experiment [4] were 7.62 and 6.92, respectively.
For `C[C@]12CCc3c(sc4cc(O)ccc34)[C@@H]1CC[C@@H]2O`, the pKi – broadly, the negative decadic logarithm of the Ki, by convention in mol/L – in experiment [3] was 8.40; in [4], 7.96.
For `C[C@]12CCc3c(sc4cc(O)ccc34)[C@H]1CC[C@@H]2O` the same measures were 8.00 and 7.33.
For `C[C@@]12CCc3c(sc4cc(O)ccc34)[C@H]1CC[C@H]2O` the same measures were 7.89 and 7.77.
As to `C[C@]12CCc3c(sc4cc(O)ccc34)[C@@H]1CC[C@H]2O`, the pKi was 7.64 in experiment [3] and 7.14 in experiment [4].
For `C[C@]12CCc3c(ccc4cc(O)ccc34)[C@@H]1CC[C@H]2O`, the Protection turned out to be 6.1% in experiment [5], 119% in experiment [6], 26.5% in experiment [10] and 59.5% in experiment [11]. This molecule also returned an Activity in [7] of 93.8%. For the same molecule, the Decrease is given as 93.8% in experiment [8] and 66.3% in [1]. In [4], this molecule gave a pKi of 7.62. In experiment [9], the ED50 – broadly, the dose at which the effect has come halfway, by size or by number of responders – was under 0.1 mg/kg.
